ABHD4 inh: inhibitors of mouse ABHD4. purified mABHD4, FP-Rh probe fluorescence polarization. Q8VD66. hit rate 0.54% among 370,000. inhibition, % at 8.92 µM. AID 720543;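 active means inhibition exceeding the mean over every tested compound plus 3 SD, cut at about 30% in these data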;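 further: 0% = plate median of compound wells and 100% = S159A mutant with DMSO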
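Doses – 8.92 µM, single dose · Material – wild-type mouse ABHD4 protein · Replication – single well per compound (singlicate) · Measure – percent inhibition of probe binding, normalized to plate controls · Schedule – 45 min compound pre-incubation plus 60 min probe step, 25 °C · Detection – fluorescence polarization with parallel and perpendicular emission, 525/598 nm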
HTRA1 inhibitor: inhibitors of human serine peptidase HTRA1. inhibition, % at 5.96 µM. hit rate 0.5% among 340,000. recombinant HTRA1, FP-rhodamine activity-based probe, fluorescence polarization. Q92743. AID 504803; in the data active means inhibition above about 36%;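 further: 0% = enzyme with DMSO and 100% = wells lacking enzyme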
PRMT1 inh: inhibitors of human PRMT1. Q99873. recombinant PRMT1, activity-based probe fluorescence polarization. inhibition, % at 2.79 µM. hit rate 1.3% among 370,000. AID 652257;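 active means inhibition above about 21% made by adding two undisclosed values, limit read from the data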
Target sequence (Q99873 whole entry, looked up): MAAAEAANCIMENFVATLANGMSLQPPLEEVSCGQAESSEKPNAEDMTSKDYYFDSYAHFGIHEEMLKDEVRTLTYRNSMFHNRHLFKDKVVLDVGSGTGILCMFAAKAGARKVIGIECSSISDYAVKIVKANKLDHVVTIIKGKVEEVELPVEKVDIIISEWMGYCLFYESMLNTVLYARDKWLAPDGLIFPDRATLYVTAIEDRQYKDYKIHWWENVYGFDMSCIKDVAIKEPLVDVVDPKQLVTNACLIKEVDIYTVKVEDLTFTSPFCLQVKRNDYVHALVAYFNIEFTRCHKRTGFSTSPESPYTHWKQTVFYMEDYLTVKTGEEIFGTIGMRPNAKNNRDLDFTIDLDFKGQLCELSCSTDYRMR
TCR CD3 inh: human TCR-CD3 binding inhibition. TAMRA-labeled TCR probe fluorescence, biochemical. inhibition, % at 9.4 µM. hit rate 0.37% among 360,000. AID 651800;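 further: recombinant mutant TCR 2C K166C tagged with TAMRA read by polarization; 0% = receptor in buffer alone and 100% = receptor with positive control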
SIAE inh: human SIAE inhibition, primary screen; Q9HAT2; SIAE FP-Rh probe binding, fluorescence polarization; inhibition, % at 9.66 µM; hit rate 0.69% among 370,000;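 active means inhibition above a cutoff: mean of compounds within the control limits plus 3 SD of those, cut at about 17% in these data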;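 further: 0% = plate median of compound wells and 100% = probe without SIAE protein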
BSA TAMRA ctr: counter-screen for TCR-CD3 interaction inhibitors: BSA probe. shares compounds with TCR CD3 inh. TAMRA-labeled BSA probe fluorescence counterscreen. inhibition, % at 9.4 µM. hit rate 10% among 1,200; in the data active means inhibition above about 23%;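 further: 0% = buffer low control and 100% = reference high control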
TCR-CD3 inh conf: TCR-CD3 interaction inhibition, confirmation; hit rate 48% among 1,200; AID 652036; inhibition, % at 9.4 µM; shares compounds with TCR CD3 inh; TAMRA-labeled TCR probe fluorescence binding assay
* marks the source's active call; other numbers are inactive results; nt = no result given. Rows were chosen to be rich in hits. Some 2.5% of all compounds tested hit in one or more screens of this group. Unless noted, no stated cut-off is given here; in the data, active means inhibition above about 19%; inactive means the rest.

SMILES	ABHD4 inh	HTRA1 inhibitor	PRMT1 inh	TCR CD3 inh	SIAE inh	BSA TAMRA ctr	TCR-CD3 inh conf
CCCCCNC(=O)C(c1ccc(C#N)cc1)n1c(=O)c(-c2ccco2)nc2ccccc21 (stereo unspecified)	-11	nt	15	-9	-4	nt	nt
O=C(NC(=S)Nc1ccccc1O)c1ccccc1Cl	-16	-17	-2	23*	-8	-5	16
CCCCCCCCNC(=O)C1CSCCS(=O)(=O)N1Cc1ccc(F)cc1 (stereo unspecified)	5	nt	1	nt	-7	nt	nt
Oc1cccc(/C=N/Nc2cccc3cccnc23)c1	20	18	9	-5	7	nt	nt
O=C(C1CCCO1)N1CCN(C2=Nc3ccccc3Sc3ccccc32)CC1 (stereo unspecified)	-3	nt	-4	nt	-4	nt	nt
O=C(CCC(=O)N/N=C/c1cc(Cl)cc(Cl)c1O)NCc1ccccc1	6	15	-2	21*	7	11	23*
COCCCNC(=O)C[C@H]1C[C@@]2(C(=O)OC)C(=C[C@H](C(C)C)O[C@@H]2C2CC2)N(Cc2ccc(Cl)cc2Cl)C1=O	-7	nt	-5	nt	-5	nt	nt
COc1ccc(CN2C/C(=C/c3ccc(C)cc3)N3C(=O)C[C@@H](c4ccccc4)N=C23)c(OC)c1	-7	nt	-1	nt	4	nt	nt
Cc1cccc(/C=N/NC(=O)c2c(-c3ccccc3)noc2C)c1O	-3	18	-4	24*	5	-7	18
CCN(CC)c1ccc(C(=O)c2ccccc2C(=O)O)c(O)c1	28	15	2	40*	11	56*	36*
CCCCn1c(N)c(Br)c(=O)[nH]c1=O	0	-3	8	0	4	nt	nt
COC(=O)C1CN(Cc2cn(Cc3ccccc3)nn2)CCS(=O)(=O)N1Cc1ccc(Cl)cc1 (stereo unspecified)	-1	nt	-2	nt	-1	nt	nt
Cc1onc(-c2ccccc2)c1C(=O)N/N=C/c1cccc(O)c1	-4	2	-4	5	10	nt	nt
Cc1ccc(S(=O)(=O)CCC(=O)Oc2ccc3c(C)cc(=O)oc3c2)cc1	2	-1	7	23*	11	-8	0
Cc1ccc(Nc2nc(-c3ccccc3)c(CC(=O)O)s2)cc1	-6	-6	-3	2	-7	nt	nt
Cc1cc(C)cc(C(=O)OCCCN(C)C2CN(Cc3cn(Cc4ccc([N+](=O)[O-])cc4)nn3)S(=O)(=O)C2)c1 (stereo unspecified)	0	nt	-1	nt	2	nt	nt
CC(C)C[C@@H]1COc2cccc(N3CCCC3)c2S(=O)(=O)N1C	6	nt	-2	nt	-1	nt	nt
CC(CCN1CCC(C(O)(c2ccccc2)c2ccccc2)CC1)Oc1ccc(C#N)cc1F (stereo unspecified)	-2	nt	-3	nt	2	nt	nt
Cc1cccc(-c2cccc3c4c([nH]c23)[C@@H]2C[C@H](N(C)C(=S)NCCc3ccccc3)[C@H]([C@H](C)O)CN2CC4)c1	-3	nt	3	nt	-9	nt	nt
Cc1cccc(C(=O)NNC(=O)c2c(-c3ccccc3Cl)noc2C)c1O	2	0	4	29*	1	-1	16
CCOC(=O)CNC(=O)CSc1nc2ccccc2c(=O)n1-c1ccc(Cl)cc1	-4	nt	0	nt	-2	nt	nt
Cc1ccc[n+](-c2[nH]c(=O)sc2/C=N/NC(=O)c2ccccc2[O-])c1	3	6	12	19*	-4	-14	1
C[C@H]1[C@@H](NCc2cccs2)CC[C@@]23CCCN2C(=O)CCC[C@@H]13	0	nt	0	nt	10	nt	nt
Cc1noc(C)c1COc1ccc(C(=O)NNC(=O)c2ccccc2O)cc1	5	25	-1	25*	11	-1	26*
CC1NC(=S)N(Cc2ccccc2)C1=O (stereo unspecified)	1	4	-1	22*	4	1	16
SMILES	ABHD4 inh	HTRA1 inhibitor	PRMT1 inh	TCR CD3 inh	SIAE inh	BSA TAMRA ctr	TCR-CD3 inh conf
O=C(OC12CCCN(C1)/C(=C/c1cccnc1)C2)c1ccco1 (stereo unspecified)	3	nt	0	nt	3	nt	nt
CCN(CC(=O)Nc1ccc(NC(C)=O)cc1)C(=O)/C=C/c1ccccc1	-1	4	-8	5	-6	nt	nt
Oc1ccc2ccccc2c1CN1CCOCC1	5	11	21	4	-6	nt	nt
O=C(c1ccccc1)c1ccc2nc(-c3ccc(NC(=O)c4ccccc4Br)cc3)[nH]c2c1	-88	-82	-2	34*	-110	12	12
Cn1nnc(NC(=S)NC(=O)/C=C/c2ccco2)n1	21	14	15	19*	-3	-7	-1
COc1ccc(C(=O)NNC(=S)NC(=O)c2ccc(Br)o2)cc1OC	7	1	3	20*	5	-5	25*
O=C(N/N=C/c1cc([N+](=O)[O-])cc([N+](=O)[O-])c1O)/C(=C\c1cccs1)NC(=O)c1ccccc1	29	23	3	47*	3	-2	45*
COc1ccc(NC(=O)NNC(=O)c2ccc3ccccc3c2O)cc1OC	9	-1	2	51*	16	-7	46*
O=C(N/N=C/c1cccc([N+](=O)[O-])c1O)C(O)(c1ccccc1)c1ccccc1	12	11	4	28*	1	-12	26*
NC(=S)Nc1cc2ccccc2c2ccccc12	1	-10	1	1	12	nt	nt
O=C(CC1C(=O)NCCN1Cc1cccc(F)c1)NCCCCCN1CCOCC1 (stereo unspecified)	7	6	4	20*	10	1	-1
C=CCn1c(O)c(N=NC(=O)CNC(=O)/C=C/c2ccco2)c2ccccc21	0	4	2	23*	3	-5	20*
CCN(CC)S(=O)(=O)c1cccc(C(=O)N/N=C(\C)c2ccc(O)cc2O)c1	21	21	2	41*	11	-19	44*
NS(=O)(=O)c1ccc(NC(=O)/C=C/c2cn(-c3ccccc3)nc2-c2cccc(Cl)c2)cc1	-46	-98	-6	24*	-230	17	27*
O=C(N/N=C/c1cc([N+](=O)[O-])ccc1O)c1ccc(COc2ccc3c(c2)CCC3)o1	8	29	5	45*	13	-6	17
COc1ccc(S(=O)(=O)N/N=C(/C)c2ccncc2)cc1	5	1	4	13	-1	nt	nt
Cc1ccc(-n2c(O)c(/C=N/NC(=O)C3COc4ccccc4O3)c3ccccc3c2=O)cc1 (stereo unspecified)	25	16	0	20*	7	-7	34*
Nc1nonc1C(=O)N/N=C/c1cc(Br)ccc1O	15	nt	4	23*	-2	-8	20*

Screening data: PubChem BioAssay, The Scripps Research Institute Molecular Screening Center
